The source made the active and inactive calls.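 Rule for the calls, unless noted: active = fluorescence slope higher than the sample average by over 3 SD (cut at about -0.22 in these data, passing the limit was not always enough); inactive = the rest.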
What was measured:
[1] = inhibitors of TNFa-induced NFkB p65 translocation, primary screen, imaging, HUVEC, MLSMR starter and 10KST1 sets (AID 438;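 active = inhibition above 20% together with a positive visual image hit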;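 note: compound added about 3h40 before a 20 min TNFalpha stimulation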;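 for inhibition: signal is the nuclear over cytoplasmic p65 intensity ratio per well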); settings: HUVEC TNFa-induced p65 nuclear translocation; cell count: measured here: nuclei count (cytotoxicity indicator), at 2.08 µM; inhibition: at 2 µM, stronger effect = higher value, 0% TNFa-plus-vehicle, 100% no-TNFa wells
[2] = reduction of polyQ htt aggregates in cells – imaging, exon1htt(103Q)mCFP cells, high-content imaging, primary screen (AID 483;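 active = visual image review flags a hit and inhibition of aggregation exceeds 20%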;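 note: compound exposure lasted 3 days before fixation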;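 for nuclei count: percent of the per-plate median nuclei count of sample wells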); settings: exon1htt(103Q)mCFP cell line, aggregate imaging, at 2 µM; inhibition of aggregation: stronger effect = higher value; nuclei count: measured here: cell count, toxicity
[3] = endothelial E-selectin expression blockers – imaging, HUVEC, immunofluorescence, MLSMR starter and 10KST1 sets, primary screen (AID 487;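 active = visually confirmed hit in the image check and inhibition above 20%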;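 for inhibition: signal is fraction of cell area covered by stained E-selectin grains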;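 for nuclei count: 100% = median nuclei count of all wells on the same plate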); settings: HUVEC TNFalpha-induced E-selectin immunofluorescence imaging, at 2 µM; inhibition: stronger effect = higher value; nuclei count: measured here: cell number, toxicity
[4] = biological target: Voltage-gated potassium channel subunit beta-2 (Rattus norvegicus) (UniProt P62483); experiment: inhibitors of rat Kvbeta2 reductase activity – biochemical, NADPH fluorescence, primary screen (AID 622); settings: recombinant KvBeta, 4-cyanobenzaldehyde reduction, at 10 µM, stronger effect = higher value;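 note: slope of raw intensity against log time taken from 70 to 1610 s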
Chain of Voltage-gated potassium channel subunit beta-2 (Rattus norvegicus) (P62483 whole entry, looked up): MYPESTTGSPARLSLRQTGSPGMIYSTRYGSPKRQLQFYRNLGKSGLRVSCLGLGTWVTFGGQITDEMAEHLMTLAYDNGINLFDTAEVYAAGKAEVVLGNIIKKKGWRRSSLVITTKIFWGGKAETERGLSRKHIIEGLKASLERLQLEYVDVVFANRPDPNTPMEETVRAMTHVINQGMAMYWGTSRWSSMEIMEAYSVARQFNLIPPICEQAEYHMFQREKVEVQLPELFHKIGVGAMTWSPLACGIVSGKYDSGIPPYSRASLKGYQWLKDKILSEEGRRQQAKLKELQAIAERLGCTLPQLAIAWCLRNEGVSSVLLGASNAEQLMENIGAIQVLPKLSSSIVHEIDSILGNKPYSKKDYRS

[5] = biological target: Voltage-gated potassium channel subunit beta-2 (Rattus norvegicus) (UniProt P62483); experiment: enhancers of rat Kvbeta2 NADPH turnover – biochemical, NADPH fluorescence, primary screen (AID 623;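 active = NADPH fluorescence slope more negative than the mean of all samples by about 3 SD, 99.7% confidence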;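 note: fluorescence intensity change per second fitted from 20 to 320 s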); settings: Recombinant KvBeta, NADPH fluorescence decrease slope, 10 min; at 10 µM; stronger effect = lower value
[6] = biological target: Alpha-2C adrenergic receptor (Homo sapiens) (UniProt P18825); experiment: compounds altering alpha2C-coupled GIRK flux – cell-based, HEK293 alpha2C/GIRK1/2, thallium flux, primary screen (AID 624;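 active = fluorescence slope after compound addition differing from the mean of all screened samples at 99.7% confidence, in either direction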;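 note: slope of fluorescence ratio to pre-addition baseline per second over 15 to 24 s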); settings: thallium flux BTC fluorescence, at 10 µM, actives lie on both sides
Chain of Alpha-2C adrenergic receptor (Homo sapiens) (P18825 whole entry, looked up): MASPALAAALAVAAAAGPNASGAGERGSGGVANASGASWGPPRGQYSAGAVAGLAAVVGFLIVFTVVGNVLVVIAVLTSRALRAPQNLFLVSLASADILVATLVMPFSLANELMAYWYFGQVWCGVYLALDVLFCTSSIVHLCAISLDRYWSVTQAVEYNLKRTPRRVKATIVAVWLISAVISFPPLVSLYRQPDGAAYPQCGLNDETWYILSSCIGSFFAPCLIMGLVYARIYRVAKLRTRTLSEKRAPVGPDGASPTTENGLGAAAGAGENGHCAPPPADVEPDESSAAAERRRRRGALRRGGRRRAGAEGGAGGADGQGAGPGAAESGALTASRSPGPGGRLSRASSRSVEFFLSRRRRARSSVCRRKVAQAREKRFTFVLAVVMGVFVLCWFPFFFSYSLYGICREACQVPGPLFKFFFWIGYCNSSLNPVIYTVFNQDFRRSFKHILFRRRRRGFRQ

[7] = inhibitors of larval lipid processing in zebrafish, primary screen, whole organism, PED6 fluorescence, gall bladder and intestine (AID 686;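 active = a full or partial loss of lipid-probe fluorescence in the fish gall bladder, intestine or both, judged by eye; inactive = no fluorescence loss, or compound toxic to the fish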;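 note: larvae 5 to 7 days old with five fish per well; signal comes from phospholipase A2 cleavage of quenched PED6 carried via bile; overnight exposure to compound and PED6 before scoring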); settings: Zebrafish larvae PED6 lipid processing, fluorescence scoring; screened at 20 µM (by protocol)
In short: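 System: live zebrafish larvae aged 5-7 days, whole organism; measure: graded gall bladder and intestinal fluorescence inhibition per well; incubation: overnight exposure; reagent: ingested quenched lipid PED6 at 100 nM; signal: By-eye fluorescence microscopy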

[8] = blockers of RIG-like receptor reporter activation – cell-based, Sendai virus stimulus, luciferase, 10K MLSCN set, TLR/RLR signaling modifier project, primary screen (AID 602276;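 active = inhibition at or above 50% at 10 µM; inactive = inhibition below 50%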;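 note: firefly luciferase from ISG56 promoter only with Renilla not read in this screen; 0% = Sendai virus plus DMSO and 100% = medium plus DMSO without virus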); settings: HEK293 RL24 IRF3 luciferase reporter, at 10 µM, stronger effect = higher value
[9] = TLR3 IRF3 reporter activation blockers – cell-based, poly I:C stimulus, luciferase, 10K MLSCN set, primary screen (AID 602277;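 active = inhibition of the reporter signal at or above 50%; inactive = inhibition below 50%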); settings: HEK293-TLR3 RL24 IRF3 luciferase reporter, at 10 µM, stronger effect = higher value

Compound	cell count [1]	inhibition [1]	inhibition of aggregation [2]	nuclei count [2]	inhibition [3]	nuclei count [3]	fluorescence slope [4]	NADPH fluorescence slope [5]	slope [6]	outcome [7]	inhibition [8]	inhibition [9]
CCCNC(=O)c1cc(-c2ccco2)on1	389	-3.9% (inactive)	-4.1% (inactive)	88.7%	-11.4% (inactive)	98.4%	-0.39 (inactive)	-4.2e-05 (inactive)	0.0057 (inactive)	inactive	-19% (inactive)	-154% (inactive)
O=C(C1CCCO1)N1CCN(S(=O)(=O)c2ccccc2)CC1 (centres undefined)	328	4% (inactive)	3.2% (inactive)	86.5%	-28.4% (inactive)	102%	-0.439 (inactive)	-8.1e-05 (inactive)	0.00532 (inactive)	inactive	12.6% (inactive)	12.9% (inactive)
O=C(CCC(=O)OCC(=O)c1ccccc1)NC1CCCCC1	449	1.2% (inactive)	1.6% (inactive)	95%	30.3% (inactive)	112%	-0.356 (inactive)	-6.3e-05 (inactive)	0.00794 (inactive)	inactive	-0.183% (inactive)	97.3% (active)
CN(CCNC(=O)c1ccc(N2CCCC2=O)cc1)CCc1ccccc1	624	-24% (inactive)	17.8% (inactive)	84.6%	-79.5% (inactive)	111%	-0.393 (inactive)	-2.4e-05 (inactive)	0.00561 (inactive)	inactive	6.9% (inactive)	10.4% (inactive)
Cc1cccc(NC(=O)CC2CCC2)c1	362	-4.1% (inactive)	3% (inactive)	97.1%	40.7% (inactive)	71.8%	-0.435 (inactive)	-2.3e-05 (inactive)	0.00515 (inactive)	inactive	3.07% (inactive)	-0.215% (inactive)
CC(C)CC(c1nnnn1C(C)(C)C)N1CCN(C2CCCC2)CC1 (centres undefined)	487	7.1% (inactive)	-11.7% (inactive)	98.2%	-5.6% (inactive)	109%	-0.33 (inactive)	-6.5e-05 (inactive)	0.00477 (inactive)	inactive	5.92% (inactive)	13.5% (inactive)
CCOC(=O)Cc1csc(NC(=O)c2cccc(OC)c2)n1	395	5.8% (inactive)	-28.7% (inactive)	97%	-15.2% (inactive)	113%	-0.459 (inactive)	-3.2e-05 (inactive)	0.00478 (inactive)	inactive	4.13% (inactive)	-6.24% (inactive)
COc1ccc(CNc2oc(-c3cccc4ccccc34)nc2C#N)cc1	570	-3.4% (inactive)	8.1% (inactive)	86.3%	56.8% (inactive)	86.1%	-0.183 (inactive)	6.8e-06 (inactive)	0.00641 (inactive)	inactive	4.97% (inactive)	7.07% (inactive)
Cc1cccc(NC(=O)CCCCCN2C(=O)c3ccccc3C2=O)n1	495	-4.8% (inactive)	-19.8% (inactive)	103%	-68.6% (inactive)	167%	-0.44 (inactive)	-6.5e-05 (inactive)	0.00404 (inactive)	inactive	15.6% (inactive)	15.2% (inactive)
Cc1ccc(CN2CCN(C(=O)C3CCC3)CC2)cc1	361	3.3% (inactive)	23.3% (inactive)	94.3%	-20.6% (inactive)	104%	-0.447 (inactive)	-2.3e-05 (inactive)	0.00503 (inactive)	inactive; toxic	15.1% (inactive)	6.88% (inactive)
O=C(NC1CCS(=O)(=O)C1)OC1CCCCC1 (centres undefined)	419	-1.2% (inactive)	2% (inactive)	111%	-91.7% (inactive)	105%	-0.468 (inactive)	-5.2e-05 (inactive)	0.0056 (inactive)	inactive	10.9% (inactive)	3.54% (inactive)
CCN(C(=O)c1ccnc(C(C)(C)C)c1)c1ccccc1	334	4.4% (inactive)	-6.8% (inactive)	99.8%	-63.1% (inactive)	128%	-0.385 (inactive)	-1.8e-05 (inactive)	0.0045 (inactive)	inactive	13.6% (inactive)	11.3% (inactive)
O=C(O)CSc1ncn[nH]1	718	-14.4% (inactive)	22.9% (inactive)	98.3%	-28.2% (inactive)	112%	-0.454 (inactive)	-4.4e-05 (inactive)	0.00435 (inactive)	inactive	15.3% (inactive)	12.4% (inactive)
Cc1nnc(SCC(=O)NCc2ccc3c(c2)OCO3)s1	418	3.1% (inactive)	-12% (inactive)	101%	-57% (inactive)	106%	-0.468 (inactive)	-4.3e-05 (inactive)	0.00565 (inactive)	inactive	5.5% (inactive)	11.6% (inactive)
Cc1cc(C(=O)COc2cccc3cccnc23)c(C)n1C	703	1.8% (inactive)	-22.3% (inactive)	107%	-154% (inactive)	117%	-0.327 (inactive)	-1.7e-05 (inactive)	0.00438 (inactive)	inactive	-44.6% (inactive)	-68% (inactive)
CC(C)(C)C(=O)OCC1OC(n2cnc(C(N)=O)n2)C(O)C1O (centres undefined)	468	-8.7% (inactive)	7.9% (inactive)	88.9%	49.3% (inactive)	88%	-0.382 (inactive)	8.9e-07 (inactive)	0.00529 (inactive)	inactive	5.04% (inactive)	4.14% (inactive)
Cc1c(C)n(C(=O)CN2CCN(c3ccccn3)CC2)c2ccccc12	428	2.3% (inactive)	2.9% (inactive)	95.7%	3.5% (inactive)	131%	-0.376 (inactive)	-3.7e-05 (inactive)	0.00497 (inactive)	inactive	8.12% (inactive)	11.3% (inactive)
O=C(NC1CCCCCC1)c1cc(S(=O)(=O)N2CCC3(CC2)OCCO3)ccc1F	503	-21.4% (inactive)	-53.3% (inactive)	72.9%	-16.2% (inactive)	83.7%	-0.36 (inactive)	9e-06 (inactive)	0.00552 (inactive)	inactive	-15.5% (inactive)	-37.6% (inactive)
Cc1onc(-c2ccccc2)c1C(=O)NCCN1CCOCC1	387	5% (inactive)	-14% (inactive)	129%	9.3% (inactive)	93.5%	-0.38 (inactive)	-2.2e-05 (inactive)	0.0053 (inactive)	inactive	0.171% (inactive)	0.994% (inactive)
O=C(Cc1nc2ccccc2s1)c1ccc(O)cc1O	322	1.1% (inactive)	-15.5% (inactive)	88.3%	-98.2% (inactive)	124%	-0.391 (inactive)	-0.000109 (inactive)	0.00457 (inactive)	inactive	-33.1% (inactive)	-88.7% (inactive)
CC1(C)CC2CC(C)(CN2S(=O)(=O)c2ccc(N)cc2)C1 (centres undefined)	613	-9.2% (inactive)	30.3% (inactive)	79.8%	65.6% (inactive)	60.2%	-0.374 (inactive)	-6.2e-05 (inactive)	0.00585 (inactive)	inactive	10.2% (inactive)	18.5% (inactive)
Cn1c(CN2CCCCC2)nc2cc(NC(=O)c3ccccc3)ccc21	435	-0.8% (inactive)	3.4% (inactive)	85.3%	2.3% (inactive)	92.4%	-0.438 (inactive)	-9.5e-07 (inactive)	0.00451 (inactive)	inactive	-17.4% (inactive)	98.6% (active)
CCOC(=O)C1CCN(CC(=O)Nc2c(C(=O)OC)[nH]c3ccc(Cl)cc23)CC1	340	4.8% (inactive)	-27.5% (inactive)	104%	-29.3% (inactive)	107%	-0.383 (inactive)	-6.2e-05 (inactive)	0.00328 (inactive)	inactive	8.17% (inactive)	-16.2% (inactive)
CC(=O)Nc1ccc(Cc2ccncc2)cc1	528	-7.4% (inactive)	14.9% (inactive)	93.3%	-40.3% (inactive)	115%	-0.39 (inactive)	-4.8e-05 (inactive)	0.00486 (inactive)	inactive	6.14% (inactive)	4.37% (inactive)
CCN(CC(=O)Nc1ccc2c(c1)CCC2)Cc1nc2ccccc2c(=O)[nH]1	382	1.3% (inactive)	-17.4% (inactive)	102%	-1.6% (inactive)	102%	-0.455 (inactive)	-3.6e-05 (inactive)	0.00524 (inactive)	inactive	13.7% (inactive)	14.8% (inactive)
CS(=O)(=O)N(CC(=O)Nc1ccc2c(c1)OCO2)Cc1ccc(Cl)cc1	303	8.9% (inactive)	-3.1% (inactive)	92%	-20.4% (inactive)	88.8%	-0.428 (inactive)	-6.6e-05 (inactive)	0.00445 (inactive)	inactive	11.9% (inactive)	17.7% (inactive)
Cc1nn(C(=O)c2ccccc2)c2c1C(=O)CC(C)(C)C2	380	1.3% (inactive)	-11.8% (inactive)	104%	-114% (inactive)	112%	-0.419 (inactive)	-1e-05 (inactive)	0.00514 (inactive)	inactive	18.8% (inactive)	17.1% (inactive)
